# Measurements: ChEMBL document CHEMBL1687785, “ampG gene of Pseudomonas aeruginosa and its role in β-lactamase expression” (2010)
# What was measured:
# Format in all cases: functional
# Pseudomonas aeruginosa [1] = test: Antimicrobial activity against Pseudomonas aeruginosa isolate 8 obtained from cystic fibrosis patients after 16 to 20 hrs by broth microdilution method in presence of 120 uM carbonyl cyanide m-chlorophenyl-hydrazone
# How it was run: (§1)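 CLSI broth microdilution in Mueller-Hinton broth with serial antibiotic dilutions. CCCP was added from a 10 mM DMSO stock to 120 μM final, then the bacterial culture was added as inoculum (about 10^4 cells from OD600 0.5 starter cultures). MIC was the lowest concentration preventing growth after 16 to 20 h at 37°C, run in triplicate.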
# Pseudomonas aeruginosa [2] = test: Antimicrobial activity against Pseudomonas aeruginosa isolate 8 obtained from cystic fibrosis patients after 16 to 20 hrs by broth microdilution method
# How it was run: (§2)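 CLSI broth microdilution in Mueller-Hinton broth, serial 2-fold antibiotic dilutions. Inoculum about 10^4 cells per well, taken from starter cultures grown to OD600 0.5. MIC was the lowest antibiotic concentration preventing growth after 16 to 20 h at 37°C. Each MIC was determined in triplicate.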
# Pseudomonas aeruginosa [3] = test: Antimicrobial activity against Pseudomonas aeruginosa isolate 5 obtained from cystic fibrosis patients after 16 to 20 hrs by broth microdilution method; how it was run: as §2
# Pseudomonas aeruginosa [4] = test: Antimicrobial activity against Pseudomonas aeruginosa isolate 10 obtained from cystic fibrosis patients after 16 to 20 hrs by broth microdilution method in presence of 120 uM carbonyl cyanide m-chlorophenyl-hydrazone
# How it was run: (§3)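 CLSI broth microdilution in Mueller-Hinton broth with CCCP added from a 10 mM DMSO stock to 120 μM final, alongside 2-fold serial antibiotic dilutions. Inoculum from starter cultures grown to OD600 0.5. MIC is the lowest concentration preventing growth after 16-20 h at 37°C. Triplicate.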
# Pseudomonas aeruginosa [5] = test: Antimicrobial activity against Pseudomonas aeruginosa isolate 18 obtained from cystic fibrosis patients after 16 to 20 hrs by broth microdilution method in presence of 120 uM carbonyl cyanide m-chlorophenyl-hydrazone; how it was run: as §1
# Pseudomonas aeruginosa [6] = test: Antimicrobial activity against Pseudomonas aeruginosa isolate 11 obtained from cystic fibrosis patients after 16 to 20 hrs by broth microdilution method in presence of 120 uM carbonyl cyanide m-chlorophenyl-hydrazone; how it was run: as §3
# Pseudomonas aeruginosa [7] = test: Antimicrobial activity against Pseudomonas aeruginosa isolate 14 obtained from cystic fibrosis patients after 16 to 20 hrs by broth microdilution method
# How it was run: (§4)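 CLSI broth microdilution: 2-fold serial antibiotic dilutions in Mueller-Hinton broth, inoculated with about 10^4 cells per 100 μl from starter cultures grown to OD600 0.5. MIC is the lowest concentration preventing growth after 16-20 h at 37°C. Triplicate.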
# Pseudomonas aeruginosa [8] = test: Antimicrobial activity against Pseudomonas aeruginosa isolate 13 obtained from cystic fibrosis patients after 16 to 20 hrs by broth microdilution method in presence of 120 uM carbonyl cyanide m-chlorophenyl-hydrazone; how it was run: as §3
# Pseudomonas aeruginosa [9] = test: Antimicrobial activity against Pseudomonas aeruginosa isolate 1 obtained from cystic fibrosis patients after 16 to 20 hrs by broth microdilution method in presence of 120 uM carbonyl cyanide m-chlorophenyl-hydrazone; how it was run: as §3
# Pseudomonas aeruginosa [10] = test: Antimicrobial activity against Pseudomonas aeruginosa isolate 9 obtained from cystic fibrosis patients after 16 to 20 hrs by broth microdilution method in presence of 120 uM carbonyl cyanide m-chlorophenyl-hydrazone; how it was run: as §1
# Pseudomonas aeruginosa [11] = test: Antimicrobial activity against Pseudomonas aeruginosa isolate 6 obtained from cystic fibrosis patients after 16 to 20 hrs by broth microdilution method; how it was run: as §2
# Pseudomonas aeruginosa [12] = test: Antimicrobial activity against Pseudomonas aeruginosa isolate 14 obtained from cystic fibrosis patients after 16 to 20 hrs by broth microdilution method in presence of 120 uM carbonyl cyanide m-chlorophenyl-hydrazone; how it was run: as §3
# Pseudomonas aeruginosa [13] = test: Antimicrobial activity against Pseudomonas aeruginosa isolate 4 obtained from cystic fibrosis patients after 16 to 20 hrs by broth microdilution method; how it was run: as §2
# Pseudomonas aeruginosa [14] = test: Antimicrobial activity against Pseudomonas aeruginosa isolate 5 obtained from cystic fibrosis patients after 16 to 20 hrs by broth microdilution method in presence of 120 uM carbonyl cyanide m-chlorophenyl-hydrazone; how it was run: as §1
# Pseudomonas aeruginosa [15] = test: Antimicrobial activity against Pseudomonas aeruginosa isolate 6 obtained from cystic fibrosis patients after 16 to 20 hrs by broth microdilution method in presence of 120 uM carbonyl cyanide m-chlorophenyl-hydrazone; how it was run: as §1
# Pseudomonas aeruginosa [16] = test: Antimicrobial activity against Pseudomonas aeruginosa isolate 2 obtained from cystic fibrosis patients after 16 to 20 hrs by broth microdilution method; how it was run: as §2
# Pseudomonas aeruginosa [17] = test: Antimicrobial activity against Pseudomonas aeruginosa isolate 18 obtained from cystic fibrosis patients after 16 to 20 hrs by broth microdilution method; how it was run: as §2
# Pseudomonas aeruginosa [18] = test: Antimicrobial activity against Pseudomonas aeruginosa isolate 3 obtained from cystic fibrosis patients after 16 to 20 hrs by broth microdilution method; how it was run: as §2
# Pseudomonas aeruginosa [19] = test: Antimicrobial activity against Pseudomonas aeruginosa isolate 3 obtained from cystic fibrosis patients after 16 to 20 hrs by broth microdilution method in presence of 120 uM carbonyl cyanide m-chlorophenyl-hydrazone; how it was run: as §1
# Pseudomonas aeruginosa [20] = test: Antimicrobial activity against Pseudomonas aeruginosa isolate 13 obtained from cystic fibrosis patients after 16 to 20 hrs by broth microdilution method; how it was run: as §4
# Pseudomonas aeruginosa [21] = test: Antimicrobial activity against Pseudomonas aeruginosa isolate 15 obtained from cystic fibrosis patients after 16 to 20 hrs by broth microdilution method; how it was run: as §4
# Pseudomonas aeruginosa [22] = test: Antimicrobial activity against Pseudomonas aeruginosa isolate 16 obtained from cystic fibrosis patients after 16 to 20 hrs by broth microdilution method; how it was run: as §4
# Pseudomonas aeruginosa [23] = test: Antimicrobial activity against Pseudomonas aeruginosa isolate 1 obtained from cystic fibrosis patients after 16 to 20 hrs by broth microdilution method; how it was run: as §4
# Pseudomonas aeruginosa [24] = test: Antimicrobial activity against Pseudomonas aeruginosa isolate 2 obtained from cystic fibrosis patients after 16 to 20 hrs by broth microdilution method in presence of 120 uM carbonyl cyanide m-chlorophenyl-hydrazone; how it was run: as §1
# Pseudomonas aeruginosa [25] = test: Antimicrobial activity against Pseudomonas aeruginosa isolate 16 obtained from cystic fibrosis patients after 16 to 20 hrs by broth microdilution method in presence of 120 uM carbonyl cyanide m-chlorophenyl-hydrazone; how it was run: as §3
# Pseudomonas aeruginosa [26] = test: Antimicrobial activity against Pseudomonas aeruginosa isolate 4 obtained from cystic fibrosis patients after 16 to 20 hrs by broth microdilution method in presence of 120 uM carbonyl cyanide m-chlorophenyl-hydrazone; how it was run: as §1
# Pseudomonas aeruginosa [27] = test: Antimicrobial activity against Pseudomonas aeruginosa isolate 7 obtained from cystic fibrosis patients after 16 to 20 hrs by broth microdilution method in presence of 120 uM carbonyl cyanide m-chlorophenyl-hydrazone; how it was run: as §1
# Pseudomonas aeruginosa [28] = test: Antimicrobial activity against Pseudomonas aeruginosa isolate 9 obtained from cystic fibrosis patients after 16 to 20 hrs by broth microdilution method; how it was run: as §2
# Pseudomonas aeruginosa [29] = test: Antimicrobial activity against Pseudomonas aeruginosa isolate 12 obtained from cystic fibrosis patients after 16 to 20 hrs by broth microdilution method in presence of 120 uM carbonyl cyanide m-chlorophenyl-hydrazone; how it was run: as §3
# Pseudomonas aeruginosa [30] = test: Antimicrobial activity against Pseudomonas aeruginosa isolate 7 obtained from cystic fibrosis patients after 16 to 20 hrs by broth microdilution method; how it was run: as §2
# Pseudomonas aeruginosa [31] = test: Antimicrobial activity against Pseudomonas aeruginosa isolate 15 obtained from cystic fibrosis patients after 16 to 20 hrs by broth microdilution method in presence of 120 uM carbonyl cyanide m-chlorophenyl-hydrazone; how it was run: as §3
# Pseudomonas aeruginosa [32] = test: Antimicrobial activity against Pseudomonas aeruginosa isolate 12 obtained from cystic fibrosis patients after 16 to 20 hrs by broth microdilution method; how it was run: as §4
# Pseudomonas aeruginosa [33] = test: Antimicrobial activity against Pseudomonas aeruginosa isolate 10 obtained from cystic fibrosis patients after 16 to 20 hrs by broth microdilution method; how it was run: as §4
# Pseudomonas aeruginosa [34] = test: Antimicrobial activity against Pseudomonas aeruginosa isolate 17 obtained from cystic fibrosis patients after 16 to 20 hrs by broth microdilution method in presence of 120 uM carbonyl cyanide m-chlorophenyl-hydrazone; how it was run: as §1
# Pseudomonas aeruginosa [35] = test: Antimicrobial activity against Pseudomonas aeruginosa isolate 11 obtained from cystic fibrosis patients after 16 to 20 hrs by broth microdilution method; how it was run: as §4
# Pseudomonas aeruginosa [36] = test: Antimicrobial activity against Pseudomonas aeruginosa isolate 17 obtained from cystic fibrosis patients after 16 to 20 hrs by broth microdilution method; how it was run: as §2
Structure (SMILES),MIC (Pseudomonas aeruginosa [1]) [µg/mL],MIC (Pseudomonas aeruginosa [2]) [µg/mL],MIC (Pseudomonas aeruginosa [3]) [µg/mL],MIC (Pseudomonas aeruginosa [4]) [µg/mL],MIC (Pseudomonas aeruginosa [5]) [µg/mL],MIC (Pseudomonas aeruginosa [6]) [µg/mL],MIC (Pseudomonas aeruginosa [7]) [µg/mL],MIC (Pseudomonas aeruginosa [8]) [µg/mL],MIC (Pseudomonas aeruginosa [9]) [µg/mL],MIC (Pseudomonas aeruginosa [10]) [µg/mL],MIC (Pseudomonas aeruginosa [11]) [µg/mL],MIC (Pseudomonas aeruginosa [12]) [µg/mL],MIC (Pseudomonas aeruginosa [13]) [µg/mL],MIC (Pseudomonas aeruginosa [14]) [µg/mL],MIC (Pseudomonas aeruginosa [15]) [µg/mL],MIC (Pseudomonas aeruginosa [16]) [µg/mL],MIC (Pseudomonas aeruginosa [17]) [µg/mL],MIC (Pseudomonas aeruginosa [18]) [µg/mL],MIC (Pseudomonas aeruginosa [19]) [µg/mL],MIC (Pseudomonas aeruginosa [20]) [µg/mL],further results
CN(C)[C@@H]1C(O)=C(C(N)=O)C(=O)[C@@]2(O)C(O)=C3C(=O)c4c(O)cccc4[C@@](C)(O)[C@H]3C[C@@H]12 [TETRACYCLINE],8,16,8,8,8,8,8,8,8,8,8,8,8,8,8,8,16,8,8,8,MIC (Pseudomonas aeruginosa [21]): 8 µg/mL; MIC (Pseudomonas aeruginosa [22]): 8 µg/mL; MIC (Pseudomonas aeruginosa [23]): 8 µg/mL; MIC (Pseudomonas aeruginosa [24]): 8 µg/mL; MIC (Pseudomonas aeruginosa [25]): 8 µg/mL; MIC (Pseudomonas aeruginosa [26]): 8 µg/mL; MIC (Pseudomonas aeruginosa [27]): 8 µg/mL; MIC (Pseudomonas aeruginosa [28]): 8 µg/mL; MIC (Pseudomonas aeruginosa [29]): 8 µg/mL; MIC (Pseudomonas aeruginosa [30]): 8 µg/mL; MIC (Pseudomonas aeruginosa [31]): 8 µg/mL; MIC (Pseudomonas aeruginosa [32]): 8 µg/mL; MIC (Pseudomonas aeruginosa [33]): 8 µg/mL; MIC (Pseudomonas aeruginosa [34]): 8 µg/mL; MIC (Pseudomonas aeruginosa [35]): 8 µg/mL; MIC (Pseudomonas aeruginosa [36]): 8 µg/mL
O=C(N[C@H](CO)[C@H](O)c1ccc([N+](=O)[O-])cc1)C(Cl)Cl [CHLORAMPHENICOL],32,32,32,8,32,32,16,8,64,16,8,8,32,32,8,256,32,256,64,32,MIC (Pseudomonas aeruginosa [21]): 8 µg/mL; MIC (Pseudomonas aeruginosa [22]): 8 µg/mL; MIC (Pseudomonas aeruginosa [23]): 256 µg/mL; MIC (Pseudomonas aeruginosa [24]): 256 µg/mL; MIC (Pseudomonas aeruginosa [25]): 8 µg/mL; MIC (Pseudomonas aeruginosa [26]): 32 µg/mL; MIC (Pseudomonas aeruginosa [27]): 8 µg/mL; MIC (Pseudomonas aeruginosa [28]): 16 µg/mL; MIC (Pseudomonas aeruginosa [29]): 8 µg/mL; MIC (Pseudomonas aeruginosa [30]): 8 µg/mL; MIC (Pseudomonas aeruginosa [31]): 8 µg/mL; MIC (Pseudomonas aeruginosa [32]): 8 µg/mL; MIC (Pseudomonas aeruginosa [33]): 32 µg/mL; MIC (Pseudomonas aeruginosa [34]): 8 µg/mL; MIC (Pseudomonas aeruginosa [35]): 32 µg/mL; MIC (Pseudomonas aeruginosa [36]): 8 µg/mL
